Reference: ChEMBL document CHEMBL1629627, “CTX-M expression and selection of ertapenem resistance in Klebsiella pneumoniae and Escherichia coli” (Antimicrob Agents Chemother, 2009)
Calls of active or inactive are those of the source. The calls are words filed in the database; no cut-off is given here.

Columns and labels:
Type in all cases: functional, organism-based
Escherichia coli [1] = assay: Reduction of OmpF expression in Escherichia coli Wi expressing CTX-M9 at 4 times MIC concentration by RT-PCR analysis
Procedure, shortened: (§1)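 Ertapenem-decreased-susceptibility mutants of E. coli Wi transformants were selected overnight (18 h, 37°C) on Trypticase soy agar containing ertapenem at fourfold the MIC. omp gene transcripts were quantified by real-time RT-PCR in isolates before and after selection. Calibration curves came from serially diluted cDNA of in vitro-obtained RNA standards for each gene, and copy numbers were compared using the curve slopes.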

Escherichia coli [2] = assay: Reduction of OmpC expression in Escherichia coli Wi expressing CTX-M2 at 4 times MIC concentration by SDS-PAGE analysis
Klebsiella pneumoniae [3] = assay: Reduction of OmpK36 expression in Klebsiella pneumoniae M expressing CTX-M15 at 4 times MIC concentration by SDS-PAGE analysis
Klebsiella pneumoniae [4] = assay: Antibacterial activity against Klebsiella pneumoniae M expressing CTX-M3
Escherichia coli [5] = assay: Reduction of OmpF expression in Escherichia coli Wi expressing CTX-M15 at 4 times MIC concentration by RT-PCR analysis; procedure, shortened: as §1
Escherichia coli [6] = assay: Reduction of OmpC expression in Escherichia coli Wi expressing CTX-M9 at 4 times MIC concentration by RT-PCR analysis; procedure, shortened: as §1
Klebsiella pneumoniae [7] = assay: Reduction of OmpK36 expression in Klebsiella pneumoniae M expressing CTX-M3 at 4 times MIC concentration by SDS-PAGE analysis
Klebsiella pneumoniae [8] = assay: Reduction of OmpK35 expression in Klebsiella pneumoniae M expressing CTX-M2 at 4 times MIC concentration by RT-PCR analysis
Procedure, shortened: (§2)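 K. pneumoniae M strains, with or without CTX-M, were selected for 18 h at 37°C on Trypticase soy agar with ertapenem at four times the MIC. ompK35 (222-bp amplicon) and ompK36 (202-bp amplicon) transcripts were measured by real-time RT-PCR before and after selection; a 193-bp 16S rRNA amplicon was also amplified. Copy numbers were derived from the slopes of calibration curves made with serially diluted cDNA from in vitro RNA standards.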

Klebsiella pneumoniae [9] = assay: Antibacterial activity against Klebsiella pneumoniae M expressing CTX-M2
Escherichia coli [10] = assay: Antibacterial activity against Escherichia coli Wi expressing CTX-M9
Klebsiella pneumoniae [11] = assay: Reduction of OmpK36 expression in Klebsiella pneumoniae M expressing CTX-M3 at 4 times MIC concentration by RT-PCR analysis; procedure, shortened: as §2
Escherichia coli [12] = assay: Reduction of OmpF expression in Escherichia coli Wi expressing CTX-M3 at 4 times MIC concentration by RT-PCR analysis; procedure, shortened: as §1
Klebsiella pneumoniae [13] = assay: Reduction of OmpK36 expression in wild type Klebsiella pneumoniae M at 4 times MIC concentration by RT-PCR analysis; procedure, shortened: as §2
Escherichia coli [14] = assay: Antibacterial activity against Escherichia coli Wi expressing CTX-M3
Escherichia coli [15] = assay: Reduction of OmpC expression in Escherichia coli Wi expressing CTX-M15 at 4 times MIC concentration by RT-PCR analysis; procedure, shortened: as §1
Klebsiella pneumoniae [16] = assay: Antibacterial activity against Klebsiella pneumoniae M expressing CTX-M9
Klebsiella pneumoniae [17] = assay: Reduction of OmpK36 expression in Klebsiella pneumoniae M expressing CTX-M2 at 4 times MIC concentration by SDS-PAGE analysis
Klebsiella pneumoniae [18] = assay: Reduction of OmpK35 expression in Klebsiella pneumoniae M expressing CTX-M15 at 4 times MIC concentration by RT-PCR analysis; procedure, shortened: as §2
Klebsiella pneumoniae [19] = assay: Reduction of OmpK36 expression in Klebsiella pneumoniae M expressing CTX-M15 at 4 times MIC concentration by RT-PCR analysis; procedure, shortened: as §2
Klebsiella pneumoniae [20] = assay: Reduction of OmpK35 expression in Klebsiella pneumoniae M expressing CTX-M9 at 4 times MIC concentration by RT-PCR analysis; procedure, shortened: as §2
Escherichia coli [21] = assay: Reduction of OmpC expression in Escherichia coli Wi expressing CTX-M15 at 4 times MIC concentration by SDS-PAGE analysis
Escherichia coli [22] = assay: Reduction of OmpC expression in Escherichia coli Wi expressing CTX-M2 at 4 times MIC concentration by RT-PCR analysis; procedure, shortened: as §1
Klebsiella pneumoniae [23] = assay: Reduction of OmpK35 expression in Klebsiella pneumoniae M expressing CTX-M3 at 4 times MIC concentration by RT-PCR analysis; procedure, shortened: as §2
Klebsiella pneumoniae [24] = assay: Reduction of OmpK36 expression in Klebsiella pneumoniae M expressing CTX-M9 at 4 times MIC concentration by RT-PCR analysis; procedure, shortened: as §2
Klebsiella pneumoniae [25] = assay: Reduction of OmpK36 expression in Klebsiella pneumoniae M expressing CTX-M9 at 4 times MIC concentration by SDS-PAGE analysis
Escherichia coli [26] = assay: Antibacterial activity against Escherichia coli Wi expressing CTX-M2
Escherichia coli [27] = assay: Reduction of OmpC expression in Escherichia coli Wi expressing CTX-M3 at 4 times MIC concentration by SDS-PAGE analysis
Escherichia coli [28] = assay: Reduction of OmpF expression in Escherichia coli Wi expressing CTX-M2 at 4 times MIC concentration by RT-PCR analysis; procedure, shortened: as §1
Escherichia coli [29] = assay: Reduction of OmpC expression in Escherichia coli Wi expressing CTX-M9 at 4 times MIC concentration by SDS-PAGE analysis
Klebsiella pneumoniae [30] = assay: Reduction of OmpK36 expression in wild type Klebsiella pneumoniae M at 4 times MIC concentration by SDS-PAGE analysis
Escherichia coli [31] = assay: Reduction of OmpC expression in Escherichia coli Wi expressing CTX-M3 at 4 times MIC concentration by RT-PCR analysis; procedure, shortened: as §1
Escherichia coli [32] = assay: Antibacterial activity against Escherichia coli Wi expressing CTX-M15
Klebsiella pneumoniae [33] = assay: Antibacterial activity against Klebsiella pneumoniae M expressing CTX-M15
Klebsiella pneumoniae [34] = assay: Reduction of OmpK36 expression in Klebsiella pneumoniae M expressing CTX-M2 at 4 times MIC concentration by RT-PCR analysis; procedure, shortened: as §2

C[C@@H](O)[C@H]1C(=O)N2C(C(=O)O)=C(S[C@@H]3CN[C@H](C(=O)Nc4cccc(C(=O)O)c4)C3)[C@H](C)[C@H]12
Activity (Escherichia coli [1]): Active
Activity (Escherichia coli [2]): Active
Activity (Klebsiella pneumoniae [3]): Active
Activity (Klebsiella pneumoniae [4]): inactive
Activity (Escherichia coli [5]): Active
Activity (Escherichia coli [6]): Active
Activity (Klebsiella pneumoniae [7]): Active
Activity (Klebsiella pneumoniae [8]): Active
Activity (Klebsiella pneumoniae [9]): inactive
Activity (Escherichia coli [10]): inactive
Activity (Klebsiella pneumoniae [11]): Active
Activity (Escherichia coli [12]): Active
Activity (Klebsiella pneumoniae [13]): Active
Activity (Escherichia coli [14]): inactive
Activity (Escherichia coli [15]): Active
Activity (Klebsiella pneumoniae [16]): inactive
Activity (Klebsiella pneumoniae [17]): Active
Activity (Klebsiella pneumoniae [18]): Active
Activity (Klebsiella pneumoniae [19]): Active
Activity (Klebsiella pneumoniae [20]): Active
Activity (Escherichia coli [21]): Active
Activity (Escherichia coli [22]): Active
Activity (Klebsiella pneumoniae [23]): Active
Activity (Klebsiella pneumoniae [24]): Active
Activity (Klebsiella pneumoniae [25]): Active
Activity (Escherichia coli [26]): inactive
Activity (Escherichia coli [27]): Active
Activity (Escherichia coli [28]): Active
Activity (Escherichia coli [29]): Active
Activity (Klebsiella pneumoniae [30]): Active
Activity (Escherichia coli [31]): Active
Activity (Escherichia coli [32]): inactive
Activity (Klebsiella pneumoniae [33]): inactive
Activity (Klebsiella pneumoniae [34]): Active
